Data from publication PMC3738144 (British Journal of Cancer, 2013).
Each block holds one compound with its values, some of them ahead of it.

Legend:
[1] = Plasma pharmacokinetics of lenvatinib, carboplatin and paclitaxel; format: in vivo; conditions: human
[2] = test system: NSCLC (stage IIIB/IV) target lesions; test: Antitumor activity by RECIST version 1.0; format: in vivo, human
Summary of the method: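 Chemotherapy-naïve stage IIIB/IV NSCLC patients (20–74 y, ECOG 0–1, ≥1 measurable lesion) took oral test compound continuously BID. […] Investigators assessed tumours by RECIST 1.0 every two cycles. PFS ran from treatment start to PD or death (Kaplan–Meier).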

[3] = test system: patients with stage IIIB/IV NSCLC; test: Safety assessment: adverse events graded by CTCAE version 3.0; format: in vivo, human
[4] = test system: patients with stage IIIB/IV NSCLC; format: in vivo, human
[5] = test system: plasma angiogenic proteins and cytokines; test: Plasma biomarker; format: in vivo, human; conditions: median (minimum–maximum), lenvatinib with carboplatin/paclitaxel
[6] = 4 mg BID (n=22) with carboplatin/paclitaxel
[7] = 6 mg BID (n=6) with carboplatin/paclitaxel
[8] = 4 mg level (22 patients) with carboplatin/paclitaxel

clearance ([1]; intravenous, CL, paclitaxel 200 mg m^−2, with lenvatinib 4 mg BID (n=6), mean±s.d.): 240 mL/min
Vd ([1]; intravenous, Vss, paclitaxel 200 mg m^−2, with lenvatinib 4 mg BID (n=6), mean±s.d.): 69.1 ± 27.7 L
half-life ([1]; intravenous, t1/2, paclitaxel 200 mg m^−2, with lenvatinib 4 mg BID (n=6), mean±s.d.): 6.65 ± 0.39 h
SMILES: CC(=O)O[C@H]1C(=O)[C@@]2(C)[C@H]([C@H](OC(=O)c3ccccc3)[C@]3(O)C[C@H](OC(=O)[C@H](O)[C@@H](NC(=O)c4ccccc4)c4ccccc4)C(C)=C1C3(C)C)[C@]1(OC(C)=O)CO[C@@H]1C[C@@H]2O [Paclitaxel, reference compound]

SMILES: COc1cc2nccc(Oc3ccc(NC(=O)NC4CC4)c(Cl)c3)c2cc1C(N)=O [lenvatinib, Lenvatinib]
Best response CR [2, 6]: 1 (5) n (%)
Best response NE [2, 6]: 1 (5) n (%)
Best response PD [2, 6]: 1 (5) n (%)
Best response PR [2, 6]: 14 (64) n (%)
Best response SD [2, 6]: 5 (23) n (%)
ORR (CR+PR) [2, 6]: 15 (68) n (%)
Median PFS ([2]; 4 mg BID groups with carboplatin/paclitaxel): 9.0 months
Best response CR [2, 7]: 0 (0) n (%)
Best response NE [2, 7]: 2 (33) n (%)
Best response PD [2, 7]: 0 (0) n (%)
Best response PR [2, 7]: 2 (33) n (%)
Best response SD [2, 7]: 2 (33) n (%)
ORR (CR+PR) [2, 7]: 2 (33) n (%)
complete response ([2]; 22 patients at the 4 mg level): 5%
partial response ([2]; 22 patients at the 4 mg level): 64%
Best response CR ([2]; Total (n=28)): 1 (4) n (%)
Best response NE ([2]; Total (n=28)): 3 (11) n (%)
Best response PD ([2]; Total (n=28)): 1 (4) n (%)
Best response PR ([2]; Total (n=28)): 16 (57) n (%)
Best response SD ([2]; Total (n=28)): 7 (25) n (%)
ORR (CR+PR) ([2]; Total (n=28)): 17 (61) n (%)
Median PFS ([2]; total): 9.0 months
median duration of response ([2]; total): 7.0 months
patients with a treatment-related serious AE ([3]; 4 mg BID): 7 n
Anaemia Grade 3, treatment-related adverse event [3, 6]: 3 (14) n (%)
Anaemia Grade 4, treatment-related adverse event [3, 6]: 0 n (%)
Anal abscess Grade 3, treatment-related adverse event [3, 6]: 1 (5) n (%)
Anal abscess Grade 4, treatment-related adverse event [3, 6]: 0 n (%)
Decreased appetite Grade 3, treatment-related adverse event [3, 6]: 1 (5) n (%)
Decreased appetite Grade 4, treatment-related adverse event [3, 6]: 0 n (%)
Diarrhoea Grade 3, treatment-related adverse event [3, 6]: 1 (5) n (%)
Diarrhoea Grade 4, treatment-related adverse event [3, 6]: 0 n (%)
Febrile neutropenia Grade 3, treatment-related adverse event [3, 6]: 5 (23) n (%)
Febrile neutropenia Grade 4, treatment-related adverse event [3, 6]: 0 n (%)
Gingival infection Grade 3, treatment-related adverse event [3, 6]: 1 (5) n (%)
Gingival infection Grade 4, treatment-related adverse event [3, 6]: 0 n (%)
Hypertension Grade 3, treatment-related adverse event [3, 6]: 8 (36) n (%)
Hypertension Grade 4, treatment-related adverse event [3, 6]: 0 n (%)
Hypocalcemia Grade 3, treatment-related adverse event [3, 6]: 1 (5) n (%)
Hypocalcemia Grade 4, treatment-related adverse event [3, 6]: 0 n (%)
Hyponatremia Grade 3, treatment-related adverse event [3, 6]: 1 (5) n (%)
Hyponatremia Grade 4, treatment-related adverse event [3, 6]: 0 n (%)
Leukopenia Grade 3, treatment-related adverse event [3, 6]: 10 (46) n (%)
Leukopenia Grade 4, treatment-related adverse event [3, 6]: 1 (5) n (%)
Lymphopenia Grade 3, treatment-related adverse event [3, 6]: 1 (5) n (%)
Lymphopenia Grade 4, treatment-related adverse event [3, 6]: 0 n (%)
Nausea Grade 3, treatment-related adverse event [3, 6]: 1 (5) n (%)
Nausea Grade 4, treatment-related adverse event [3, 6]: 0 n (%)
Neurogenic bladder Grade 3, treatment-related adverse event [3, 6]: 1 (5) n (%)
Neurogenic bladder Grade 4, treatment-related adverse event [3, 6]: 0 n (%)
Neutropenia Grade 3, treatment-related adverse event [3, 6]: 0 n (%)
Neutropenia Grade 4, treatment-related adverse event [3, 6]: 21 (95) n (%)
Peripheral sensory neuropathy Grade 3, treatment-related adverse event [3, 6]: 1 (5) n (%)
Peripheral sensory neuropathy Grade 4, treatment-related adverse event [3, 6]: 0 n (%)
Pneumonia Grade 3, treatment-related adverse event [3, 6]: 1 (5) n (%)
Pneumonia Grade 4, treatment-related adverse event [3, 6]: 0 n (%)
Proteinuria Grade 3, treatment-related adverse event [3, 6]: 2 (9) n (%)
Proteinuria Grade 4, treatment-related adverse event [3, 6]: 0 n (%)
Pyelonephritis Grade 3, treatment-related adverse event [3, 6]: 1 (5) n (%)
Pyelonephritis Grade 4, treatment-related adverse event [3, 6]: 0 n (%)
Syncope Grade 3, treatment-related adverse event [3, 6]: 0 n (%)
Syncope Grade 4, treatment-related adverse event [3, 6]: 0 n (%)
Thrombocytopenia Grade 3, treatment-related adverse event [3, 6]: 4 (18) n (%)
Thrombocytopenia Grade 4, treatment-related adverse event [3, 6]: 2 (9) n (%)
Thrombosis Grade 3, treatment-related adverse event [3, 6]: 1 (5) n (%)
Thrombosis Grade 4, treatment-related adverse event [3, 6]: 0 n (%)
Vomiting Grade 3, treatment-related adverse event [3, 6]: 1 (5) n (%)
Vomiting Grade 4, treatment-related adverse event [3, 6]: 0 n (%)
Weight decreased Grade 3, treatment-related adverse event [3, 6]: 1 (5) n (%)
Weight decreased Grade 4, treatment-related adverse event [3, 6]: 0 n (%)
alopecia incidence (all grades) [3, 8]: 95%
arthralgia incidence (all grades) [3, 8]: 95%
grade 3 or 4 febrile neutropenia [3, 8]: 23%
grade 3 or 4 hypertension [3, 8]: 36%
grade 3 or 4 leukopenia [3, 8]: 50%
grade 3 or 4 neutropenia [3, 8]: 95%
grade 3 or 4 thrombocytopenia [3, 8]: 27%
leukopenia incidence (all grades) [3, 8]: 95%
neutropenia incidence (all grades) [3, 8]: 95%
peripheral sensory neuropathy incidence (all grades) [3, 8]: 95%
patients with a treatment-related serious AE ([3]; 6 mg BID): 2 n
Anaemia Grade 3, treatment-related adverse event [3, 7]: 0 n (%)
Anaemia Grade 4, treatment-related adverse event [3, 7]: 0 n (%)
Anal abscess Grade 3, treatment-related adverse event [3, 7]: 0 n (%)
Anal abscess Grade 4, treatment-related adverse event [3, 7]: 0 n (%)
Decreased appetite Grade 3, treatment-related adverse event [3, 7]: 0 n (%)
Decreased appetite Grade 4, treatment-related adverse event [3, 7]: 0 n (%)
Diarrhoea Grade 3, treatment-related adverse event [3, 7]: 0 n (%)
Diarrhoea Grade 4, treatment-related adverse event [3, 7]: 0 n (%)
Febrile neutropenia Grade 3, treatment-related adverse event [3, 7]: 1 (17) n (%)
Febrile neutropenia Grade 4, treatment-related adverse event [3, 7]: 0 n (%)
Gingival infection Grade 3, treatment-related adverse event [3, 7]: 1 (17) n (%)
Gingival infection Grade 4, treatment-related adverse event [3, 7]: 0 n (%)
Hypertension Grade 3, treatment-related adverse event [3, 7]: 4 (67) n (%)
Hypertension Grade 4, treatment-related adverse event [3, 7]: 0 n (%)
Hypocalcemia Grade 3, treatment-related adverse event [3, 7]: 0 n (%)
Hypocalcemia Grade 4, treatment-related adverse event [3, 7]: 0 n (%)
Hyponatremia Grade 3, treatment-related adverse event [3, 7]: 0 n (%)
Hyponatremia Grade 4, treatment-related adverse event [3, 7]: 0 n (%)
Leukopenia Grade 3, treatment-related adverse event [3, 7]: 2 (33) n (%)
Leukopenia Grade 4, treatment-related adverse event [3, 7]: 1 (17) n (%)
Lymphopenia Grade 3, treatment-related adverse event [3, 7]: 0 n (%)
Lymphopenia Grade 4, treatment-related adverse event [3, 7]: 0 n (%)
Nausea Grade 3, treatment-related adverse event [3, 7]: 0 n (%)
Nausea Grade 4, treatment-related adverse event [3, 7]: 0 n (%)
Neurogenic bladder Grade 3, treatment-related adverse event [3, 7]: 0 n (%)
Neurogenic bladder Grade 4, treatment-related adverse event [3, 7]: 0 n (%)
Neutropenia Grade 3, treatment-related adverse event [3, 7]: 0 n (%)
Neutropenia Grade 4, treatment-related adverse event [3, 7]: 5 (83) n (%)
Peripheral sensory neuropathy Grade 3, treatment-related adverse event [3, 7]: 0 n (%)
Peripheral sensory neuropathy Grade 4, treatment-related adverse event [3, 7]: 0 n (%)
Pneumonia Grade 3, treatment-related adverse event [3, 7]: 2 (33) n (%)
Pneumonia Grade 4, treatment-related adverse event [3, 7]: 0 n (%)
Proteinuria Grade 3, treatment-related adverse event [3, 7]: 0 n (%)
Proteinuria Grade 4, treatment-related adverse event [3, 7]: 0 n (%)
Pyelonephritis Grade 3, treatment-related adverse event [3, 7]: 0 n (%)
Pyelonephritis Grade 4, treatment-related adverse event [3, 7]: 0 n (%)
Syncope Grade 3, treatment-related adverse event [3, 7]: 1 (17) n (%)
Syncope Grade 4, treatment-related adverse event [3, 7]: 0 n (%)
Thrombocytopenia Grade 3, treatment-related adverse event [3, 7]: 0 n (%)
Thrombocytopenia Grade 4, treatment-related adverse event [3, 7]: 0 n (%)
Thrombosis Grade 3, treatment-related adverse event [3, 7]: 0 n (%)
Thrombosis Grade 4, treatment-related adverse event [3, 7]: 0 n (%)
Vomiting Grade 3, treatment-related adverse event [3, 7]: 0 n (%)
Vomiting Grade 4, treatment-related adverse event [3, 7]: 0 n (%)
Weight decreased Grade 3, treatment-related adverse event [3, 7]: 0 n (%)
Weight decreased Grade 4, treatment-related adverse event [3, 7]: 0 n (%)
SAE febrile neutropenia ([3]; all 28 patients): 7%
SAE pneumonia ([3]; all 28 patients): 7%
deaths ([3]; all 28 patients): No deaths were reported
patients with a treatment-related serious AE ([3]; all 28 patients (4 and 6 mg BID)): Nine
changes in mean QT interval and QTcF ([3]; combination or maintenance therapy): no changes of clinical importance
Cmax ([1]; oral, 4 mg): 97.5 ± 38.4 ng/mL
Tmax ([1]; oral, 4 mg, tmax, lenvatinib in plasma, lenvatinib 4 mg BID (n=6) with carboplatin/paclitaxel, median (minimum–maximum)): 4.18 h
Cmax ([1]; oral, 6 mg): 138 ± 35.3 ng/mL
Tmax ([1]; oral, 6 mg, Median time of maximum concentration (tmax), lenvatinib, across 4 and 6 mg BID groups): 4.18 to 4.27 h
AUC(0-t) ([1]; oral, 6 mg, mean AUC(0−t), lenvatinib, across 4 and 6 mg BID groups): 692 to 848 ng·h/mL
dose-limiting toxicities (DLTs) ([4]; 4 mg BID (n=6), dose-finding cohort): No DLTs
maximum tolerated dose (MTD) of lenvatinib ([4]; oral, with carboplatin (AUC 6)/paclitaxel (200 mg m^−2) day 1 every 3 weeks, advanced NSCLC): 4 mg BID
FGF-2 plasma, observed value ([5]; Cycle 1 day 8 (n=26)): 17.2 (7–59) pg ml^−1
G-CSF plasma, observed value ([5]; Cycle 1 day 8 (n=26)): 7.6 (3–27) pg ml^−1
HGF plasma, observed value ([5]; Cycle 1 day 8 (n=26)): 244.0 (163–353) pg ml^−1
PDGF-B plasma, observed value ([5]; Cycle 1 day 8 (n=26)): 237.9 (14–2849) pg ml^−1
SCF plasma, observed value ([5]; Cycle 1 day 8 (n=26)): 101.0 (54–173) pg ml^−1
FGF-2 plasma, observed value ([5]; Cycle 1 day 22 (n=26)): 16.0 (7–57) pg ml^−1
G-CSF plasma, observed value ([5]; Cycle 1 day 22 (n=26)): 7.5 (2–17) pg ml^−1
IL-8 plasma, observed value ([5]; Cycle 1 day 22 (n=26)): 4.4 (3–15) pg ml^−1
SCF plasma, observed value ([5]; Cycle 1 day 22 (n=26)): 102.9 (43–184) pg ml^−1
SDF1α plasma, observed value ([5]; Cycle 1 day 22 (n=26)): 76.9 (30–140) pg ml^−1
